We go through 4 molecules from ChEMBL document CHEMBL1777700, “Inhibition of multi-drug resistant HIV-1 reverse transcriptase by nucleoside β-triphosphates” (Bioorg Med Chem Lett, 2011).

Test [1] addresses Human immunodeficiency virus type 1 reverse transcriptase (Human immunodeficiency virus 1) (UniProt Q72547). Description: Inhibition of wild type HIV1 recombinant reverse transcriptase p66/p51 heterodimer at 10 to 100 uM after 10 mins by gel-based radiolabeled primer extension assay. Put shortly:
(§1)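 Purified p66/p51 HIV-1 RT (10 nM) was added to start reactions containing 50 nM of a 40 nt DNA template annealed to a 5′ end-labeled 22 nt DNA primer. The mix held 200 μM dNTPs, 10 mM Tris-HCl pH 8.0, 80 mM NaCl and 6 mM MgCl2. Reactions ran 10 min at 37 °C and were stopped with formamide gel-loading buffer. Inhibitor was tested at 10 nM–1 mM in tenfold steps, with a no-inhibitor lane.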

Test [2] shares this target. Description: Inhibition of wild type HIV1 recombinant reverse transcriptase p66/p51 heterodimer […] after 10 mins by gel-based radiolabeled primer extension assay.
The test system of test [3] is Human immunodeficiency virus type 1 reverse transcriptase (Human immunodeficiency virus 1), Q72547 [M184V,K65R,Y115F]. Description: Inhibition of NRTI-resistant HIV1 recombinant reverse transcriptase p66/p51 M184V/K65R/Y115F mutant at 100 uM after 10 mins by gel-based radiolabeled primer extension assay. Put shortly:
as §1

In test [4] the target is Human immunodeficiency virus type 1 reverse transcriptase (Human immunodeficiency virus 1) (UniProt Q72547). Description: Inhibition of NNRTI-resistant HIV1 recombinant reverse transcriptase p66/p51 heterodimer up to 1 mM after 10 mins by gel-based radiolabeled primer extension assay. Put shortly:
as §1

Test [5] has the same target. Description: Inhibition of wild type HIV1 recombinant reverse transcriptase p66/p51 heterodimer at 10 nM after 10 mins by gel-based radiolabeled primer extension assay. Put shortly: as §1
In test [6] the test system is Human immunodeficiency virus type 1 reverse transcriptase (Human immunodeficiency virus 1), Q72547 [M184V,K65R,Y115F]. Description: Inhibition of NRTI-resistant HIV1 recombinant reverse transcriptase p66/p51 M184V/K65R/Y115F mutant at 10 uM after 10 mins by gel-based radiolabeled primer extension assay. Put shortly:
as §1

For test [7] the test system is unchanged. Description: Inhibition of NRTI-resistant HIV1 recombinant reverse transcriptase p66/p51 M184V/K65R/Y115F mutant at 10 nM after 10 mins by gel-based radiolabeled primer extension assay. Put shortly: as §1
For test [8], the target named is Human immunodeficiency virus type 1 reverse transcriptase (Human immunodeficiency virus 1) (UniProt Q72547). Description: Inhibition of NNRTI-resistant HIV1 recombinant reverse transcriptase p66/p51 heterodimer at 10 nM to 10 uM after 10 mins by gel-based radiolabeled primer extension assay.
The target is the same in test [9]. Description: Inhibition of NNRTI-resistant HIV1 recombinant reverse transcriptase p66/p51 heterodimer at 100 uM after 10 mins by gel-based radiolabeled primer extension assay. Put shortly: as §1

Each structure is given as a SMILES string. Calls of active or inactive are those of the source. The rule behind the calls is not given here.

As to `Cc1cn([C@H]2C[C@H](F)[C@@H](COP(=O)(OP(=O)(O)O)OP(=O)(O)O)O2)c(=O)[nH]c1=O`, the inhibition entry in [1], in test [2], in [3] and in test [4] was “Active” in each case.
With `Cc1cn([C@H]2C=C[C@@H](COP(=O)(OP(=O)(O)O)OP(=O)(O)O)O2)c(=O)[nH]c1=O`, the inhibition entry in [1], in test [2], in [3] and in [4] was “Active” each time.
As to `Cc1cn([C@H]2C[C@H](N=[N+]=[N-])[C@@H](COP(=O)(OP(=O)(O)O)OP(=O)(O)O)O2)c(=O)[nH]c1=O`, the inhibition entry in test [5], in [6], in test [7] and in [9] was “Active” each time. Moreover, the inhibition result in test [8] is “inactive”.
Regarding `Nc1ncnc2c1ncn2[C@@H]1O[C@H](COP(=O)(OP(=O)(O)O)OP(=O)(O)O)[C@@H](O)[C@H]1O`, the inhibition result in test [5], in test [6], in test [7] and in test [9] was “Active” in each case. Further, the inhibition result in [8] was “inactive”.
